# Assays:
# [1] = test system: coagulation parameters (PT, PTA, APTT, TT); experiment: Coagulation parameters; type: in vivo, healthy Chinese subjects; conditions: for PT / TT / APTT / PTA: mean ± SD
# [2] = Pharmacokinetics after a single 150 mg oral dose, fasting or postprandial; type: in vivo, healthy Chinese subjects
# Method in brief: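 Healthy volunteers, 50 per fasting or fed trial, in a randomized two-sequence (TRTR/RTRT), four-period, fully replicated crossover with a 7-day washout. Each dose was one 150 mg capsule with 240 mL warm boiled water, given fed after a ~950 kcal high-fat meal. 18 venous samples per period to 48 h in precooled EDTA-K2 tubes, spun 1700g 10 min 4 °C, plasma stored ≤−60 °C. Total-dabigatran range 1.000–300.0 ng/mL; parameters per subject.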
"Tmax ([2]; after a high-fat meal, median, both formulations) [h]","Tmax ([2]; human, plasma, oral, 150 mg) [h]",Compound,change of TT values after administration ([1]; both fasting and postprandial),"PT ([1]; fasting, fourth periodicity, n = 48, screening 13.01 ± 0.490) [s]","TT ([1]; fasting, fourth periodicity, n = 48, screening 17.71 ± 0.880) [s]","APTT ([1]; fasting, fourth periodicity, n = 48, screening 36.22 ± 3.090) [s]","PTA ([1]; fasting, fourth periodicity, n = 48, screening 101.7 ± 7.960) [%]","PT ([1]; fasting, second periodicity, n = 50, screening 13.01 ± 0.490) [s]","TT ([1]; fasting, second periodicity, n = 50, screening 17.71 ± 0.880) [s]","APTT ([1]; fasting, second periodicity, n = 50, screening 36.22 ± 3.090) [s]","PTA ([1]; fasting, second periodicity, n = 50, screening 101.7 ± 7.960) [%]","PT ([1]; postprandial, fourth periodicity, n = 50, screening 12.62 ± 0.570) [s]","TT ([1]; postprandial, fourth periodicity, n = 50, screening 17.63 ± 0.940) [s]","APTT ([1]; postprandial, fourth periodicity, n = 50, screening 36.25 ± 2.860) [s]","PTA ([1]; postprandial, fourth periodicity, n = 50, screening 108.9 ± 10.58) [%]","PT ([1]; postprandial, second periodicity, n = 50, screening 12.62 ± 0.570) [s]","TT ([1]; postprandial, second periodicity, n = 50, screening 17.63 ± 0.940) [s]","APTT ([1]; postprandial, second periodicity, n = 50, screening 36.25 ± 2.860) [s]","PTA ([1]; postprandial, second periodicity, n = 50, screening 108.9 ± 10.58) [%]"
,,CCCCCCOC(=O)N=C(N)c1ccc(NCc2nc3cc(C(=O)N(CCC(=O)OCC)c4ccccn4)ccc3n2C)cc1 [dabigatran etexilate],increased more significantly,13.07 ± 0.488,20.73 ± 2.099,36.61 ± 3.352,101.2 ± 8.167,12.89 ± 0.475,19.58 ± 1.976,36.71 ± 3.947,104.4 ± 8.741,12.82 ± 0.479,21.30 ± 2.537,36.22 ± 2.746,105.5 ± 8.808,13.14 ± 0.504,20.78 ± 2.490,36.06 ± 2.660,100.2 ± 8.297
4,2.5,[H]/N=C(/N)c1ccc(NCc2nc3cc(C(=O)N(CCC(=O)O)c4ccccn4)ccc3n2C)cc1 [dabigatran],,,,,,,,,,,,,,,,,
